Laboratory results published in ChEMBL document CHEMBL1125920, “Synthesis and biological activity of 5-alkyl-1,7,8-trisubstituted-6-fluoroquinoline-3-carboxylic acids” (1991).
Values after ≈ are worked out from the molar mass of the structure shown.

Experiments:
Escherichia coli = assay: Antibacterial activity was determined against gram negative organism, E. coli(vogel); format: functional
How it was run: (§1)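 MIC by standard microtitration against a panel of 10 representative Gram-negative and Gram-positive organisms; values reported in µg/mL.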

Staphylococcus aureus [1] = assay: Antibacterial activity was determined against gram positive organism, Staphylococcus aureus (H228); format: functional; how it was run: as §1
Enterococcus faecalis = assay: Antibacterial activity was determined against gram positive organism, Streptococcus faecalis (MGH-2); format: functional; how it was run: as §1
Pseudomonas aeruginosa = assay: Antibacterial activity was determined against gram negative organism, Pseudomonas aeruginosa (UI-18); format: functional; how it was run: as §1
Bacteria = assay: Antibacterial activity was determined against gram negative organism, Providencia rettgeri. (M1771); format: functional; how it was run: as §1
[2] = MIC ratio measured as the mean MICs of gram-positive bacteria; format: functional
How it was run: (§2)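 Geometric mean of the MICs (µg/mL) over the Gram-negative or the Gram-positive strains of the 10-organism microtitration panel, calculated separately for each class.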

Streptococcus pneumoniae = assay: Antibacterial activity was determined against gram positive organism, Streptococcus pneumoniae (SV-1); format: functional; how it was run: as §1
Streptococcus pyogenes = assay: Antibacterial activity was determined against gram positive organism, Streptococcus pyogenes (C203); format: functional; how it was run: as §1
Enterobacter cloacae = assay: Antibacterial activity against gram negative organism, […] (MA2646); format: functional
Staphylococcus aureus [3] = assay: Antibacterial activity was determined against gram positive organism, Staphylococcus aureus (UC76); format: functional; how it was run: as §1
[4] = MIC ratio measured as the mean MICs of gram-negative bacteria; format: functional; how it was run: as §2
[5] = target: DNA gyrase (Escherichia coli) (UniProt P0AES6+P0AES4)
Klebsiella pneumoniae = assay: Antibacterial activity was determined against gram negative organism, K. pneumoniae (MGH-2); format: functional; how it was run: as §1

MIC (Escherichia coli) [µg/mL]	MIC (Staphylococcus aureus [1]) [µg/mL]	MIC (Enterococcus faecalis) [µg/mL]	MIC (Pseudomonas aeruginosa) [µg/mL]	MIC (Bacteria) [µg/mL]	MIC (Streptococcus pneumoniae) [µg/mL]	MIC (Streptococcus pyogenes) [µg/mL]	MIC (Enterobacter cloacae) [µg/mL]	MIC (Staphylococcus aureus [3]) [µg/mL]	DNA cleavage [5] [µg/mL]	MIC (Klebsiella pneumoniae) [µg/mL]	SMILES	Ratio [2]	Ratio [4]
0.1 (≈ 0.296 µM)	0.4 (≈ 1.19 µM)	0.4 (≈ 1.19 µM)	0.4 (≈ 1.19 µM)	0.2 (≈ 0.593 µM)	0.4 (≈ 1.19 µM)	0.2 (≈ 0.593 µM)	0.1 (≈ 0.296 µM)	0.1 (≈ 0.296 µM)	2.5	0.2 (≈ 0.593 µM)	CCn1cc(C(=O)O)c(=O)c2cc(F)c(N3CCC(N)C3)c(F)c21 (configuration not stated)	0.27	0.17
0.1 (≈ 0.277 µM)	0.2 (≈ 0.553 µM)	0.2 (≈ 0.553 µM)	3.1 (≈ 8.58 µM)	1.6 (≈ 4.43 µM)	0.2 (≈ 0.553 µM)	0.1 (≈ 0.277 µM)	0.4 (≈ 1.11 µM)	0.1 (≈ 0.277 µM)	2.5	0.4 (≈ 1.11 µM)	CCNCC1CCN(c2cc3c(cc2F)c(=O)c(C(=O)O)cn3CC)C1 (configuration not stated)	0.15	0.6
0.2 (≈ 0.553 µM)	1.6 (≈ 4.43 µM)	1.6 (≈ 4.43 µM)	3.1 (≈ 8.58 µM)	1.6 (≈ 4.43 µM)	1.6 (≈ 4.43 µM)	3.1 (≈ 8.58 µM)	0.4 (≈ 1.11 µM)	0.2 (≈ 0.553 µM)	8.8	0.8 (≈ 2.21 µM)	CCn1cc(C(=O)O)c(=O)c2c(C)c(F)c(N3CC(C)NC(C)C3)cc21 (configuration not stated)	1.2	0.79
0.05 (≈ 0.12 µM)	0.1 (≈ 0.24 µM)	0.2 (≈ 0.479 µM)	1.6 (≈ 3.83 µM)	0.2 (≈ 0.479 µM)	0.1 (≈ 0.24 µM)	0.1 (≈ 0.24 µM)	0.05 (≈ 0.12 µM)	0.025 (≈ 0.0599 µM)	0.75	0.1 (≈ 0.24 µM)	CC1CN(c2cc3c(cc2F)c(=O)c(C(=O)O)cn3-c2ccc(F)cc2F)CCN1 (configuration not stated) [TEMAFLOXACIN]	0.087	0.15
0.05 (≈ 0.142 µM)	0.4 (≈ 1.14 µM)	0.8 (≈ 2.28 µM)	1.6 (≈ 4.55 µM)	0.4 (≈ 1.14 µM)	1.6 (≈ 4.55 µM)	3.1 (≈ 8.82 µM)	0.05 (≈ 0.142 µM)	0.1 (≈ 0.285 µM)	3	0.2 (≈ 0.569 µM)	CCn1cc(C(=O)O)c(=O)c2c(C)c(F)c(N3CCC(N)C3)c(F)c21 (configuration not stated)	0.69	0.2
0.025 (≈ 0.0683 µM)	0.025 (≈ 0.0683 µM)	0.05 (≈ 0.137 µM)	0.05 (≈ 0.137 µM)	0.025 (≈ 0.0683 µM)	0.025 (≈ 0.0683 µM)	0.05 (≈ 0.137 µM)	0.025 (≈ 0.0683 µM)	0.013 (≈ 0.0355 µM)	0.5	0.025 (≈ 0.0683 µM)	NC1CCN(c2c(F)cc3c(=O)c(C(=O)O)cn(C4CC4)c3c2Cl)C1 (configuration not stated) [CLINAFLOXACIN]	0.029	0.029

SMILES	MIC (Escherichia coli) [µg/mL]	MIC (Staphylococcus aureus [1]) [µg/mL]	MIC (Enterococcus faecalis) [µg/mL]	MIC (Pseudomonas aeruginosa) [µg/mL]	MIC (Bacteria) [µg/mL]	MIC (Streptococcus pneumoniae) [µg/mL]	MIC (Streptococcus pyogenes) [µg/mL]	MIC (Enterobacter cloacae) [µg/mL]	MIC (Staphylococcus aureus [3]) [µg/mL]	DNA cleavage [5] [µg/mL]	MIC (Klebsiella pneumoniae) [µg/mL]	Ratio [2]	Ratio [4]
O=C(O)c1cn(C2CC2)c2c(Cl)c(N3CCNCC3)c(F)cc2c1=O	0.025 (≈ 0.0683 µM)	0.1 (≈ 0.273 µM)	0.4 (≈ 1.09 µM)	0.4 (≈ 1.09 µM)	0.1 (≈ 0.273 µM)	0.1 (≈ 0.273 µM)	0.2 (≈ 0.547 µM)	0.025 (≈ 0.0683 µM)	0.05 (≈ 0.137 µM)	0.5	0.05 (≈ 0.137 µM)	0.13	0.066
Cc1c(F)c(N2CCNCC2)c(Cl)c2c1c(=O)c(C(=O)O)cn2C1CC1	0.025 (≈ 0.0658 µM)	0.05 (≈ 0.132 µM)	0.2 (≈ 0.527 µM)	0.2 (≈ 0.527 µM)	0.2 (≈ 0.527 µM)	0.1 (≈ 0.263 µM)	0.2 (≈ 0.527 µM)	0.05 (≈ 0.132 µM)	0.025 (≈ 0.0658 µM)	1.5	0.1 (≈ 0.263 µM)	0.087	0.087
CCn1cc(C(=O)O)c(=O)c2c(C)c(F)c(N3CCNCC3)cc21	0.1 (≈ 0.3 µM)	3.1 (≈ 9.3 µM)	1.6 (≈ 4.8 µM)	1.6 (≈ 4.8 µM)	0.4 (≈ 1.2 µM)	3.1 (≈ 9.3 µM)	6.3 (≈ 18.9 µM)	0.2 (≈ 0.6 µM)	0.4 (≈ 1.2 µM)	3	0.4 (≈ 1.2 µM)	2.08	0.35
